Screening data: PubChem, The Scripps Research Institute Molecular Screening Center
CHRM4 antagonist: antagonists of human muscarinic M4 receptor (CHRM4) | P08173 | CHO-hM4 cells, ACh EC80, Fluo-8 calcium fluorescence | inhibition, % at 3 µM | 360,000 compounds, 0.73% hits | AID 624125;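 active = inhibition above its plate's cutoff, the mean inhibition of sample wells plus 3 SD, cut at about 27% in these data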
Target sequence (P08173 whole entry, looked up): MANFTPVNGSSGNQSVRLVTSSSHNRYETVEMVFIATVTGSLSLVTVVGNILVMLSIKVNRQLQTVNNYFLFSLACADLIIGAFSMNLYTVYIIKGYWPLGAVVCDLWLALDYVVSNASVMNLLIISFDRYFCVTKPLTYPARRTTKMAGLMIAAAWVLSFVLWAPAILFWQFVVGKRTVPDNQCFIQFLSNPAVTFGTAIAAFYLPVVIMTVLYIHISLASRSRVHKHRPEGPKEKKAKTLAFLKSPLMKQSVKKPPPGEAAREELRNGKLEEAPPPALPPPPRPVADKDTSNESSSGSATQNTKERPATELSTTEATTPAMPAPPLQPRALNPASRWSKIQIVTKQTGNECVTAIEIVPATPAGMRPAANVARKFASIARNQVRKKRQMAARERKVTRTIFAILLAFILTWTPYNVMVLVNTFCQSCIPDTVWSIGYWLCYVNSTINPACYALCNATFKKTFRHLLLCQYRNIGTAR
CHRM5 antagonist: CHRM5 antagonism in calcium assay; CHO-hM5 cells, Fluo-8 calcium fluorescence, ACh EC80; inhibition, % at 3 µM; 360,000 compounds, 0.59% hits;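 active = inhibition above a per-plate cutoff, the mean of that plate's test compounds plus 3 SD, cut at about 27% in these data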
M4 ag: CHRM4 agonism in calcium assay; CHO-K1 hM4/Gqi5, Fluo-8 calcium fluorescence; vehicle 0%, full acetylcholine response 100%; P08173; 360,000 compounds, 0.14% hits; AID 624127; activation, % at 3 µM;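 active = activation above the run mean over all test wells plus 3 SD, cut at about 32% in these data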;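 also: peak over basal fluorescence ratio per well then scaled between controls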
CHRM4 PAM: potentiates acetylcholine response at human M4 receptor; P08173; CHO-K1 hM4/Gqi5, Fluo-8 calcium fluorescence, ACh EC20; 0% = ACh EC20, 100% = maximal ACh; activation, % at 3 µM; 360,000 compounds, 0.4% hits; AID 624126;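 active = activation above its plate's cutoff, the mean activation of sample wells plus 3 SD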
M5 PAM: potentiates acetylcholine response at human M5 receptor. P08912. CHO-K1 hM5, Fluo-8 calcium, ACh EC20 PAM; 0% = ACh EC20, 100% = ACh EC100. activation, % at 3 µM. 360,000 compounds, 0.3% hits. AID 624038;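 active = activation above the run cutoff, the mean activation of all test compounds plus 3 SD, cut at about 18% in these data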
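Replicates: One well per compound, no replicates | System: Human M5 receptor in CHO-K1 cells | Benchmarks: Low control EC20 acetylcholine (0%), high control EC100 acetylcholine (100%) | Probe or stimulus: Acetylcholine, EC20 level | Times: Fluo-8 loading 80 min at 37 °C plus 30 min room temperature | Signal: Intracellular calcium via Fluo-8 fluorescence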
CHRM5 agonist: agonists of human muscarinic M5 receptor (CHRM5) | CHO-K1 hM5 cells, Fluo-8 calcium fluorescence; 0% DMSO wells, 100% maximal acetylcholine response | activation, % at 3 µM | P08912 | 360,000 compounds, 0.19% hits | AID 624037;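 active = activation above the run's mean over test compounds plus 3 SD, cut at about 23% in these data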;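 also: signal is peak over basal fluorescence ratio across the kinetic read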
Large screens that a line does not name were inactive; ! = not confirmed by another sample. Only some compounds are listed: those with a hit (about 1.9% of all), similar ones and a draw of the others.

CN1CCN(Cc2nc3ccccc3c(=O)n2Cc2nc(-c3ccc4ccccc4c3)cs2)CC1	CHRM4 PAM 21.7!
Cc1cc(C)c2sc(C)[n+](CCCS(=O)(=O)[O-])c2c1	none
Cc1ccc2ccccc2c1C(O)c1ncc(-c2ccccc2Cl)[nH]1 (stereo not given)	none
CCC1(CC)NC(=O)N(CC(=O)N2CCc3ccccc32)C1=O	CHRM4 PAM 19, M5 PAM 20
Cc1cc(C(=O)N/N=C2/CC(C)CC(C)(C)C2)c(C)o1 (stereo not given)	CHRM4 PAM 25.8
CNC(=O)c1nnsc1S(=O)c1ccc(Cl)cc1 (stereo not given)	CHRM4 antagonist 28
COc1ccc(CN2CCN(Cc3cccc(Oc4ccccc4)c3)CC2)c(OC)c1OC	CHRM5 antagonist 35.2
O=C(N/N=C/c1ccncc1)c1nc(-c2ccccc2)n2c1CCCCC2	CHRM4 antagonist 28.7
Cc1sc2ncnc(N3CCN(S(=O)(=O)c4ccc(C(C)(C)C)cc4)CC3)c2c1C	none
Cc1cc(NC(=O)CSc2nc(-c3ccccc3)c(C#N)c(=O)[nH]2)no1	CHRM4 PAM 21.0
CC1(C(=O)NS(=O)(=O)C2CC2)CCCN(C(=O)c2c(F)cccc2F)C1 (stereo not given)	none
CCOC(=O)[C@]12CCC=C1N(Cc1cccc3ccccc13)C(=O)[C@H](CC(=O)N1CCOCC1)C2	none
COCc1nc2sc3c(c2c(=O)[nH]1)CCCC3	none
COc1ccc(C2=Nn3c(nnc3-c3ccccc3Cl)SC2)cc1OCC1CC1	none
O=C(O)c1cccc2c1C(=O)N(Cc1ccncc1)C2	CHRM4 PAM 32.1
C=CCN(c1ccccc1)S(=O)(=O)c1ccc(Cl)c(C(=O)OCC(=O)c2[nH]c(C)c(C(C)=O)c2C)c1	CHRM4 antagonist 26.6
Cc1cccc(S(=O)(=O)NC(=O)C2(C)CCN2C(=O)CCC2CCCC2)c1 (stereo not given)	none
O=C(NCc1ccco1)c1nnc(Cc2ccc(F)cc2)o1	none
COc1ccc(C/C(C)=N/NC(=O)c2ccc(Cl)cc2)cc1	none
Cc1ccc(-c2nc3ccccc3n2C(C)C(=O)NC(C)(C)C)cc1 (stereo not given)	none
O=[N+]([O-])c1ccc(C=CC=Cc2ccccc2)cc1	none
CCN(CC)CCNC(=O)Cn1nc(-c2ccc(C)cc2)ccc1=O	none
O=C(CCc1nc2ccccc2c(=O)[nH]1)N1CCN(C/C=C/c2ccccc2)CC1	CHRM5 antagonist 28.0
N#Cc1c(N)[nH]c(C(=O)c2ccccc2)c1-c1ccc(Cl)cc1	none
COC(=O)c1ccc(N2CCOCC2)c(NC(=O)Nc2cccc(OC)c2)c1	none
Cc1onc(-c2c(F)cccc2Cl)c1C(=O)Nc1ccc(S(=O)(=O)N2CCOCC2)cc1	none
COc1ccc2nc(C)cc(NCc3ccc(F)cc3)c2c1	CHRM4 antagonist 27.2, CHRM5 antagonist 32.1, M4 ag 32.3
COc1ccccc1/C=C1\SC(=S)N(C(C(=O)O)c2ccccc2)C1=O (stereo not given)	none
Clc1ccc(OCCn2ccnc2)c(Br)c1	M5 PAM 27.0
CSc1ncc(CN2CCN(C3CCCC3)C(CCO)C2)cn1 (stereo not given)	CHRM4 antagonist 42
C(=C\c1ccccc1)/CN1CCN(C(c2cccc3ccccc23)c2nnnn2Cc2ccccc2)CC1 (stereo not given)	CHRM5 antagonist 37.5
Cc1ccc(-c2nc3sc4c(c3c(=O)n2N)CCCC4)cc1	CHRM4 PAM 37.7
CCCCCCCCCCCCCCCC[n+]1ccc(/C=N/O)cc1	CHRM5 antagonist 27.5
CNC(=O)c1ccc(NC(=O)C2CCN(c3ncnc4sc(C)c(C)c34)CC2)cc1	CHRM4 antagonist 70.4, M4 ag 71.6
NC(COCc1ccccc1)c1csc(NC(=O)Nc2cccc(Cl)c2)n1 (stereo not given)	none
Cc1cc2c3c([nH]c2cc1S(=O)(=O)NCc1ccc(CN2CCCCCC2)o1)CCCC3=O	CHRM4 antagonist 68
Nc1nnc(SCC(=O)Nc2cccnc2Cl)s1	CHRM4 PAM 22.9
COc1ccc(C2NC(=S)NC(O)(C(F)(F)F)C2C(=O)c2cccs2)cc1 (stereo not given)	CHRM4 antagonist 43.4
O=C(CS(=O)(=O)c1ccccc1)Nc1ccccn1	none
COCCCN1C(=O)C(CC(=O)NCc2ccco2)CC(C(=O)N(C(C)C)C(C)C)=C1C (stereo not given)	none
Cc1cc(C)cc(NC(=O)NCc2c(-c3ccccc3)noc2C)c1	none
C(=C\c1ccccc1)/CN1CCN(C(CCc2ccccc2)c2nnnn2C2CCCC2)CC1 (stereo not given)	none
C=CCN1C(=O)S/C(=C\c2ccc(N3CCOCC3)cc2C)C1=O	CHRM4 PAM 27.3
CC(C)(C)Cc1c(-c2ccc(Cl)cc2)nc2c(Cl)cc(C(F)(F)F)cn12	none
CCOC(=O)C1(C)CCCN1C(=O)c1cncc(Br)c1 (stereo not given)	none
CCC1=C(OC(=O)N(CC)CC)N2C(=O)OC(=NCCOC)[C@]2(Cc2ccccc2)[C@H]2C1=CC[C@H]1C(=O)NC(=O)[C@H]12	M5 PAM 26.5
O=C(Nc1ccc(Cl)cc1)[C@@H]1[C@@H]2C(=O)N(c3ccc4ccccc4c3)C(=O)[C@@H]2[C@H]2C=CC=NN21	M5 PAM 32.1
CC1=C(C(=O)N2CCCCCC2)CC(CC(=O)NCCCCc2ccccc2)C(=O)N1CCC1=CCCCC1 (stereo not given)	none
CCOC(=O)C1(CCOc2ccccc2)CCN(Cc2ccc(O)c(OCC)c2)CC1	CHRM5 antagonist 31.0
COc1ccccc1N1C(=O)c2ccc(C(=O)Nc3ccccc3O)cc2C1=O	CHRM4 antagonist 29.6, CHRM5 antagonist 32.6
CCCCN(C=O)c1c(CC)nc2ccc(C(=O)N3CCCCC3)cn12	none
O=C(COC(=O)COc1ccccc1)Nc1ccc(Br)cc1Br	none
CCC(C)(C)c1ccc(OCCCC[n+]2cccc(C)c2C)c(C(C)(C)CC)c1	CHRM4 antagonist 62.1, CHRM5 antagonist 47.0
N=c1sc2ccccc2n1-c1ccccc1	CHRM5 antagonist 27.2
CCOc1ccccc1NC(=O)COC(=O)COc1c(Cl)cc(Cl)c2ccc(C)nc12	CHRM5 antagonist 28, M5 PAM 34
COc1ccc(-c2nc(C(=O)O)cs2)cc1OC	M5 PAM 26.2
COCCCN1CCN(C2Cc3ccccc3Sc3ccc(Cl)cc32)CC1 (stereo not given)	CHRM5 antagonist 30
COc1cccc(N2CCN(CC(=O)Nc3ccc(-n4cnnn4)cc3)CC2)c1	none
Cc1ccc(C(=O)NCCN2CCC(n3c(=O)[nH]c4ccccc43)CC2)cc1C	none
